What all share (assay type): functional
Assay [1] has as its system Rattus norvegicus. Nature of the assay: Hypolipidemic effects(plasma TG) in male rats at 25 mg/kg. In short, it runs like this: (§1)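 Head-to-head oral dosing at 12.5, 25 and 50 mg/kg daily […] in male rats kept on a high lipid diet, alongside gemfibrozil reference. Plasma lipid fractions and liver weight expressed as % change vs controls.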
In assay [2] the test system is Rattus norvegicus. Nature of the assay: Hypolipidemic effects (high-density lipoprotein (HDL) cholesterol) in male rats at 12.50 mg/kg. The note with it: dose 12.5 mg/kg. In outline:
as §1

In assay [3] the test system is Rattus norvegicus. Nature of the assay: Hypolipidemic effects (Low-density lipoprotein (LDL) cholesterol) in male rats at 12.50 mg/kg. The conditions noted are these: dose 12.5 mg/kg. In short, it runs like this: as §1
Assay [4] concerns Rattus norvegicus. Nature of the assay: Hypolipidemic effects(plasma cholesterol) in male rats at 12.50 mg/kg. The note with it: dose 12.5 mg/kg. In short, it runs like this:
as §1

The subject of assay [5] is Rattus norvegicus. Nature of the assay: Hypolipidemic effects as the ratio of (HDL/LDL) in male rats at dose 25 mg/kg. In outline:
(§2)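 Male rats on a high lipid diet, dosed orally […] at 12.5, 25 or 50 mg/kg, with gemfibrozil reference. HDL/LDL (VLDL included) ratio from densitometry of polyacrylamide gel electrophoresis patterns of plasma. Expressed as % change vs controls.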

Assay [6] deals with Rattus norvegicus. Nature of the assay: Hypolipidemic effects as the ratio of (HDL/LDL) in male rats at dose 50 mg/kg. In outline: as §2
The species entered for assay [7] is Rattus norvegicus. Nature of the assay: Hypolipidemic effects(liver weight) in male rats. In short, it runs like this:
(§3)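 Male rats, 10 per group, fed 7 days on chow with 10% fat (5.5% added peanut oil), 1.5% cholesterol and 0.1% cholic acid. Oral gavage on days 4-7 in 4% acacia, usually 50 mg/kg daily. Fasted overnight, killed day 8, atrial blood into EDTA. Plasma cholesterol, TG and HDL cholesterol (after MnCl2/heparin precipitation) by Autoanalyzer. % change vs controls, Student's t test.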

For assay [8], the system named is Rattus norvegicus. Nature of the assay: Hypolipidemic effects(plasma cholesterol) in male rats;Compound was screening orally at 50 mg/Kg. In outline: as §3
In assay [9] the test system is Rattus norvegicus. Nature of the assay: Hypolipidemic effects as the ratio of (HDL/LDL) in male rats at dose 12.5 mg/kg. In outline: as §2
In assay [10] the test system is Rattus norvegicus. Nature of the assay: Hypolipidemic effects (high-density lipoprotein (HDL) cholesterol) in male rats at 25 mg/kg. In outline: as §1
The test system of assay [11] is Rattus norvegicus. Nature of the assay: Hypolipidemic effects(plasma TG) in male rats;Compound was screening orally at 50 mg/Kg. In outline: as §3
Assay [12] relates to Rattus norvegicus. Nature of the assay: Hypolipidemic effects(plasma cholesterol) in male rats at 25 mg/kg. In short, it runs like this: as §1
Assay [13] is filed under the species Rattus norvegicus. Nature of the assay: Hypolipidemic effects (low-density lipoprotein (LDL) cholesterol) in male rats. In outline:
as §3

In assay [14] the test system is Rattus norvegicus. Nature of the assay: Hypolipidemic effects (Low-density lipoprotein (LDL) cholesterol) in male rats at 25 mg/kg. In short, it runs like this: as §1
The test system of assay [15] is Rattus norvegicus. Nature of the assay: Hypolipidemic effects (high-density lipoprotein (HDL) cholesterol) in male rats; Compound was screening orally at 50 mg/Kg. In short, it runs like this: as §3
The subject of assay [16] is Rattus norvegicus. Nature of the assay: Hypolipidemic effects(plasma TG) in male rats at 12.50 mg/kg. The note with it: dose 12.5 mg/kg. In outline:
as §1

Assay [17] concerns Rattus norvegicus. Nature of the assay: Hypolipidemic effects(liver weight) in male rats at 25 mg/kg. In outline: as §1
The subject of assay [18] is Rattus norvegicus. Nature of the assay: Hypolipidemic effects(liver weight) in male rats at 12.50 mg/kg. The note with it: dose 12.5 mg/kg. In short, it runs like this:
as §1

The subject of assay [19] is Rattus norvegicus. Nature of the assay: Hypolipidemic effects (high-density lipoprotein (HDL) cholesterol) in male rats at 50 mg/kg. In short, it runs like this:
as §1

Assay [20] deals with Rattus norvegicus. Nature of the assay: Hypolipidemic effects(plasma cholesterol) in male rats at 50 mg/kg. In short, it runs like this:
as §1

The subject of assay [21] is Rattus norvegicus. Nature of the assay: Hypolipidemic effects(liver weight) in male rats at 50 mg/kg. In short, it runs like this: as §1
For assay [22], the system named is Rattus norvegicus. Nature of the assay: Hypolipidemic effects (high-density lipoprotein (HDL) cholesterol) in male rats at 50 mg/kg orally. The note with it: route oral. In short, it runs like this:
as §1

The subject of assay [23] is Rattus norvegicus. Nature of the assay: Hypolipidemic effects(plasma TG) in male rats at 50 mg/kg. In outline:
as §1

For assay [24], the system named is Rattus norvegicus. Nature of the assay: Hypolipidemic effects (high-density lipoprotein (HDL) cholesterol) in male rats at 50 mg/kg; Compound was screening orally at 50 mg/Kg. In short, it runs like this:
as §3

Assay [25] has as its system Rattus norvegicus. Nature of the assay: Hypolipidemic effects (Low-density lipoprotein (LDL) cholesterol) in male rats at 50 mg/kg. In outline: as §1
Assay [26] concerns Rattus norvegicus. Nature of the assay: Hypolipidemic effects (Low-density lipoprotein (LDL) cholesterol) in male rats at 50 mg/kg; Compound was screening orally at 50 mg/Kg. In outline: as §3
Assay [27] has as its system Rattus norvegicus. Nature of the assay: Hypolipidemic effects(liver weight) in male rats at 12.5 mg/kg. In short, it runs like this: as §1
In assay [28] the test system is Rattus norvegicus. Nature of the assay: Hypolipidemic effects (high-density lipoprotein (HDL) cholesterol) in male rats at a dose of 50 mg/kg; Compound was screening orally at 50 mg/Kg. In short, it runs like this:
as §3

For assay [29], the system named is Rattus norvegicus. Nature of the assay: Hypolipidemic effects (high-density lipoprotein (HDL) cholesterol) in male rats at 12.5 mg/kg. In outline: as §1
Assay [30] relates to Rattus norvegicus. Nature of the assay: Hypolipidemic effects(plasma cholesterol) in male rats at a dose of 50 mg/kg. In short, it runs like this: as §3
For assay [31], the system named is Rattus norvegicus. Nature of the assay: Hypolipidemic effects(plasma TG) in male rats at a dose of 50 mg/kg. In short, it runs like this: as §3
The subject of assay [32] is Rattus norvegicus. Nature of the assay: Hypolipidemic effects (Low-density lipoprotein (LDL) cholesterol) in male rats at a dose of 50 mg/kg; Compound was screening orally at 50 mg/Kg. In outline:
as §3

The source of these data is ChEMBL document CHEMBL1122242, “Phenylenebis(oxy)bis[2,2-dimethylpentanoic acid]s: agents that elevate high-density lipoproteins” (1983).

Several values for one entry are separate records, joined by “and”; a condition that tells them apart may be missing. Equal values may be shown once.

For `CC(C)(CCCOc1ccc(SCCCC(C)(C)C(=O)O)cc1)C(=O)O`, the Change in assay [1] is 37%; in assay [2] it was 74%; in assay [3], -25%; in assay [4], -19%; in assay [5], 302%; in [6] it was 785%. The Change is 18% in assay [7]; -44% in assay [8]; 101% in [9]; 232% in assay [10]; -40% in assay [11]; -22% in assay [12]. Besides, the Change in assay [13] was -51%; in assay [14], -40%; in [15] it was 628%; in assay [16] it was 0%; in [17], 6%; in assay [18], 0%.
On to `CC(C)(CCCCOc1ccc(OCCCCC(C)(C)C(=O)O)cc1)C(=O)O`, for which the Change in assay [1] was 0%; in [19], 1477%; in assay [2] it was 81%; in [20], 0%; in assay [3], -40%; in assay [4], -33%. Besides, the Change in assay [5] stood at 339%; in assay [6], 1722%; in assay [21] it was 36%; in assay [22], 1477%; in assay [9], 180%; in [10], 227%. The Change in [23] is reported as -20%; in assay [12], -35%; in [14], -50%; in assay [16], -16%; in assay [17], 14%; in [18], 4%.
As for `CC(C)(CCCOc1ccc(OCCCC(C)(C)C(=O)O)c(Cl)c1)C(=O)O`, the Change was -31% in assay [1]; 753% in [24]; 753% in assay [19]; 94% in assay [2]; -53% in [20]; -74% in assay [3]. Moreover, the Change is listed as -65% in assay [4]; 493% in assay [5]; 1445% in [6]; 38% in [21]; -62% in [25]; 242% in assay [9]. Also, the Change in assay [10] is 206%; in [23] it was 0%; in [12] it was -60%; in assay [14], -77%; in assay [16], -28%; in assay [17] it was 18%. The Change was 8% in assay [18] and -62% in assay [26].
Consider `Cc1ccc(C)c(OCCCC(C)(C)C(=O)O)c1` [GEMFIBROZIL], for which the Change is 64% [middle of 5 runs] in assay [1] (25 mg/kg); 7% and 4% in assay [27]; 498% and 306% in [19] (50 mg/kg); 134% in assay [2]; -26% and -29% in [20] (50 mg/kg); -16% in assay [3]. The Change in assay [4] was 0%; in [5] (25 mg/kg), 214% [middle of 5 runs]; in [6] (50 mg/kg), 364% and 594% and 405%; in assay [28], 339%; in [21] (50 mg/kg), 17% and 26% and 13%; in assay [25] it was -42%. The Change in [29] was 88% and 134% and 116% and 133%; in assay [9] (12.5 mg/kg), 98% [middle of 5 runs]; in assay [30] it was 0%; in assay [10] (25 mg/kg) it was 215% and 257% and 171% and 236% and 246%; in assay [23] (50 mg/kg), 57% and 69%; in assay [31], 233%. Moreover, the Change in [14] (25 mg/kg) was -22% [middle of 4 runs]; in assay [16], 45%; in [17] (25 mg/kg), 10% and 8% and 9% and 11%; in [18] it was 7%; in assay [32] it was -32%.
